This note sets out measurements from ChEMBL document CHEMBL1146271, “The discovery of a potent orally efficacious indole androgen receptor antagonist through in vivo screening” (2007).

The species entered for assay [1] is Rattus norvegicus. Nature of the assay: Reduction of testosterone-induced prostate weight increase in Sprague-Dawley rat by modified Hersherberger assay relative to control. It is filed as functional, Prostate gland. Also on record: concentration or dose not given beside the values. The essentials: (§1)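 Rats castrated at three weeks old, then dosed orally by gavage once daily for five days in 30% (w/v) hydroxypropyl-β-cyclodextrin, together with testosterone propionate 0.1 mg/day (about 1.3 mg/kg) s.c. in sesame oil. At necropsy, ventral prostate wet weight was measured. Values are body-weight-adjusted means of three or four animals.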

Assay [2] is filed under the species Rattus norvegicus. Description: Inhibition of testosterone-induced prostate weight increase in Sprague-Dawley rat by modified Hersherberger assay. It is filed as functional, Prostate gland. In short, it runs like this:
as §1

Calls of active or inactive are those of the source. The rule behind the calls is not given here.

`CC(O)(CCl)c1cc2cc([N+](=O)[O-])c(C(F)(F)F)cc2[nH]1` (stereo not given): the Activity in assay [1] worked out at 38%.
`CC(O)(c1cc2cc([N+](=O)[O-])c(C(F)(F)F)cc2[nH]1)C(F)(F)F` (stereo not given) registered an Activity in assay [1] of 78%.
`CC(C)(O)c1[nH]c2cc(C(F)(F)F)c([N+](=O)[O-])cc2c1C#N`: the Activity in assay [1] was 56%.
Same read-out and setting: then `CC(C)(O)c1[nH]c2cc(C(F)(F)F)c([N+](=O)[O-])cc2c1Cl`, with 81%; and `Cc1c(C(C)(C)O)[nH]c2cc(C(F)(F)F)c([N+](=O)[O-])cc12`, with 37%; and `CCC(C)(O)c1cc2cc([N+](=O)[O-])c(C(F)(F)F)cc2[nH]1` (stereo not given), with 63%.
On the same count and under the same terms, then `Cn1c(C(C)(O)C(F)(F)F)cc2cc(C#N)c(C(F)(F)F)cc21` (stereo not given), with 90%.
On to `CC(O)(c1cc2cc(C#N)c(C(F)(F)F)cc2[nH]1)C(F)(F)F` (stereo in doubt; 6i), for which the Activity in assay [1] stood at 82%.
For `CC(C)(O)c1[nH]c2cc(C(F)(F)F)c(C#N)cc2c1Cl`, the ID50 in assay [2] is listed as over 3 mg/day.
As for `CC(O)c1cc2cc([N+](=O)[O-])c(C(F)(F)F)cc2[nH]1` (stereo not given), in assay [1] (Prostate gland), the outcome was inactive.
`CC(O)(c1cc2cc(C#N)c(C(F)(F)F)cc2[nH]1)C(F)(F)F` (single isomer, unassigned; (-)) came in with an Activity in assay [1] of 80%. The compound further had an ID50 in assay [2] of 0.13 mg/day.
As to `CC(C)(O)c1[nH]c2cc(C(F)(F)F)c(C#N)cc2c1I`, the Activity in assay [1] came to 81%. Moreover, the ID50 in assay [2] was 1.1 mg/day.
For the compound `CC(C)(O)c1[nH]c2cc(C(F)(F)F)c(C#N)cc2c1Br`, in assay [2], the ID50 worked out at 0.8 mg/day.
Compound `CC(O)(c1cc2cc(C#N)c(C(F)(F)F)cc2[nH]1)C(F)(F)F` (single isomer, unassigned; (+)) came in with an Activity in assay [1] of 76%. The compound further returned an ID50 in assay [2] of 0.43 mg/day.
In assay [1], `Cc1c(C(C)(C)O)[nH]c2cc(C(F)(F)F)c(C#N)cc12` displayed an Activity of 55%.
Take `CC(C)(O)c1[nH]c2cc(C(F)(F)F)c([N+](=O)[O-])cc2c1Br`: the Activity in assay [1] worked out at 71%.
For `C=Cc1c(C(C)(C)O)[nH]c2cc(C(F)(F)F)c([N+](=O)[O-])cc12`, the outcome in assay [1] (Prostate gland) was inactive.
Turning to `CC(O)(c1[nH]c2cc(C(F)(F)F)c(C#N)cc2c1I)C(F)(F)F` (stereo not given), in assay [1], the Activity worked out at 79%.
Still for that read-out and setting: then `CC(O)(c1cc2cc(C#N)ccc2[nH]1)C(F)(F)F` (stereo not given), with 55%.
Regarding `CC(O)(c1[nH]c2cc(C(F)(F)F)c(C#N)cc2c1Cl)C(F)(F)F` (stereo not given), the Activity in assay [1] turned out to be 66%.
`CSCC(C)(O)c1cc2cc([N+](=O)[O-])c(C(F)(F)F)cc2[nH]1` (stereo not given) yielded an Activity in assay [1] of 66%.
The compound `CC(O)(CS(=O)(=O)c1ccc(F)cc1)C(=O)Nc1ccc(C#N)c(C(F)(F)F)c1` (stereo not given) [BICALUTAMIDE] gave an Activity in assay [1] of 75%. The ID50 in assay [2] was 0.29 mg/day.
Consider `CC(O)(c1cc2cc(Cl)c(C(F)(F)F)cc2[nH]1)C(F)(F)F` (stereo not given), for which, in assay [1], the Activity turned out to be 30%.
Turning to `CC(C)(O)c1[nH]c2cc(C(F)(F)F)c([N+](=O)[O-])cc2c1I`, in assay [1], the Activity is given as 59%.
In assay [1], `CC(O)(CO)c1cc2cc([N+](=O)[O-])c(C(F)(F)F)cc2[nH]1` (stereo not given) registered an Activity of 58%.
Regarding `CC(C)(O)c1cc2cc([N+](=O)[O-])c(C(F)(F)F)cc2[nH]1`, the Activity in assay [1] worked out at 32%.
